# PMC8178987 (Chemical Science, 2020)
# Legend:
# Assay type in all cases: binding
# gpPorA = assay: Single-channel recording of peptide interaction/translocation with gpPorA; conditions: for discrimination of R4 and R9 in competitive blocking: R4 10 µM, cis and R9 100 nM, 150 mM KCl
# pPorA-C24 = conditions: subconductance pores; R6 1 µM cis; R9 0.5 µM; 150 mM KCl, pH 7.4
# pPorA-A24 = assay: Single-channel recording of peptide interaction with pPorA-A24
# In short: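 Single pores in planar lipid bilayers formed on an aperture prepainted with hexadecane in n-pentane (5 mg mL−1). Test peptide added to the cis side in 0.15 M KCl, 10 mM HEPES, pH 7.4, recorded at −5 and −20 mV. Current was digitally filtered at 4 and 7 kHz with an 8-pole Bessel filter. τoff came from dwell-time histograms.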
# pPorA-K24 = assay: Single-channel recording of peptide interaction with pPorA-K24; conditions: for ion current blockages: cis, 0.15 M KCl, pH 7.4
# [1] = 0.5 μM, cis, negative voltages, 0.15 M KCl, pH 7.4
# [2] = 0.5 μM, trans, +10 mV to +35 mV, 0.15 M KCl, pH 7.4
substance,measurement,setting,value
hexaarginine [R6],blockage events,"gpPorA; 0.5 μM, cis, above −25 mV, 0.15 M KCl, pH 7.4",not resolved accurately
same,blockage events,"gpPorA; 0.5 μM, cis, higher positive voltages, 0.15 M KCl, pH 7.4",no blockage events were observed
same,ion current blockage (block),gpPorA; [1],100%
same,frequency of blockage events,"gpPorA; 0.5 μM, cis, −5 mV to −25 mV, 0.15 M KCl, pH 7.4",decreased with an increase in the voltage
same,ion current blockages,"gpPorA; 0.5 μM, trans, 0.15 M KCl, pH 7.4",time-resolved ion current blockages
same,asymmetry in peptide binding/translocation between cis and trans sides,"gpPorA; 0.5 μM, 0.15 M KCl, pH 7.4",no significant asymmetry
same,Kd,"gpPorA; read-out: KDcis, cis, −10 mV, 0.15 M KCl, pH 7.4",5.19 µM
same,ion current blockages,pPorA-C24,combination of strong and weak ion current blockages
nonaarginine [R9],ion current blockages,"gpPorA; 0.5 μM, cis, above +40 mV, 0.15 M KCl, pH 7.4",less frequent ion current blockages
same,frequency of ion current blockages,"gpPorA; 0.5 μM, cis, above −40 mV, 0.15 M KCl, pH 7.4",considerably reduced
same,ion current blockage (block),gpPorA; [1],100%
same,ion current blockages,"gpPorA; 0.5 μM, cis, pH 7.4, 0.15 M KCl, compared with pH 4.5",voltage-dependent well-defined ion current blockages
same,ion current blockages,"gpPorA; 0.5 μM, cis, −5 mV, −10 mV and −15 mV, pH 4.5, citrate buffer, 0.15 M KCl","short-lived, less frequent ion current blockages"
same,pore state on peptide addition,"gpPorA; 0.5 μM, cis, −5 mV, 0.15 M KCl, pH 7.4",predominantly remained closed
same,voltage dependence of kon and koff,"gpPorA; 0.5 μM, cis, −10 mV to −35 mV, 0.15 M KCl, pH 7.4",increased with the voltage
same,ion current blockages,"gpPorA; 0.5 μM, cis, −20 mV and −25 mV, pH 4.5, citrate buffer, 0.15 M KCl",no prominent blockage events
same,ion current blockage (block),gpPorA; [2],100%
same,voltage dependence of kon and koff,gpPorA; [2],an increase in the kon and koff
same,τoff,"gpPorA; 0.5 μM, trans, +10 mV, 0.15 M KCl, 10 mM HEPES, pH 7.4, n = 3",35 ± 3 ms
same,ion current blockages against the electrophoretic pulling,"gpPorA; 0.5 μM, trans, negative voltages, 0.15 M KCl, pH 7.4",ion current blockages against the electrophoretic pulling was observed
same,asymmetry in peptide binding/translocation between cis and trans sides,"gpPorA; 0.5 μM, 0.15 M KCl, pH 7.4",well-defined asymmetry
same,ion current blockages,"gpPorA; 1 μM, cis, added after D9 to the same pores, 0.15 M KCl, pH 7.4",voltage-dependent intense blockage events
same,τoff,"gpPorA; 100 μM, cis, −10 mV, 1 M KCl, 10 mM HEPES, pH 7.4, n = 3",0.14 ± 0.02 ms
same,ion current blockage (block),"gpPorA; 100 μM, cis, −10 mV, 1 M KCl, pH 7.4",~70%
same,ion current blockages,"gpPorA; 100 μM, cis, −20 mV, −30 mV and −50 mV, 1 M KCl, pH 7.4",less frequent to unresolved ion current blockages
same,discrimination of R4 and R9 in competitive blocking,"gpPorA; cis, −20 mV and −25 mV, pH 7.4",discriminated based on τoff
same,ion current blockages,"pPorA-A24; 0.5 μM, cis, −5 mV to −20 mV, 0.15 M KCl, pH 7.4",ion current blockages exclusively at negative voltages
same,binding affinity,pPorA-A24; directly formed pPorA compared to self-assembled gpPorA,less affinity
same,ion current blockages,pPorA-C24,combination of strong and weak ion current blockages
nonaaspartate [D9],ion current blockages,"gpPorA; 100 μM, cis, different peptide concentrations and voltages, 0.15 M KCl, pH 7.4",did not produce any ion current blockages
same,ion current blockages,pPorA-K24; 0.5 μM,did not produce defined ion current blockages
same,ion current blockages,"pPorA-K24; 10 μM, +50 mV","very short, less frequent ion current blockage"
same,ion current blockages,"pPorA-K24; 10 μM, negative voltages",no ion current blockages were observed
same,binding affinity,pPorA-K24; compared with R9 binding to cation-selective gpPorA (C24),weak D9 peptide binding
tetraarginine [R4],binding to pore,"gpPorA; 10 μM, cis/trans, 0.15 M KCl, pH 7.4",weak electrostatic binding
same,frequency of the blockage events,"gpPorA; 10 μM, cis, negative voltages to −75 mV, 0.15 M KCl, pH 7.4",increased with the voltage
same,ion current blockages,"gpPorA; 10 μM, cis, positive voltages, 0.15 M KCl, pH 7.4",No peptide-induced ion current blockages were detected
same,ion current blockages,"gpPorA; 10 μM, cis, −25 mV, 0.15 M KCl, pH 7.4",occasional ion current blockages
same,τoff (mean dwell time of blocking),"gpPorA; 10 μM, cis, −75 mV, 0.15 M KCl, 10 mM HEPES, pH 7.4, n = 3",165 ± 15 μs
same,ion current blockages,"gpPorA; 10 μM, trans, higher positive voltages, 0.15 M KCl, pH 7.4","short, less frequent blockage events"
same,discrimination of R4 and R9 in competitive blocking,"gpPorA; cis, −20 mV and −25 mV, pH 7.4",discriminated based on τoff
